According to ChEMBL document CHEMBL1123499, “Synthesis, saludiuretic, and antihypertensive activity of 6,7-disubstituted 1(2H)- and 3,4-dihydro-1(2H)-phthalazinones” (1986):

Columns and labels:
Rattus norvegicus [1] = organism: Rattus norvegicus; test: Compound was tested for antihypertensive activity in rat after 1 hr postdose; assay type: functional
Summary of the method: (§1)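 DOCA/saline hypertensive Sprague-Dawley rats (250-350 g), six per group, given 10 mg/kg doca s.c. daily with saline until systolic BP reached 170 mmHg (usually 3-4 weeks). Oral 25 mg/kg in 5 mL/kg 1% methylcellulose. Systolic BP by tail-cuff before and 1, 4, 24 h after; drop reported as mean ± SD.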

Rattus norvegicus [2] = organism: Rattus norvegicus; test: Compound was tested for antihypertensive activity in rat after 24 hr postdose; assay type: functional; summary of the method: as §1
Rattus norvegicus [3] = organism: Rattus norvegicus; test: Compound was tested for antihypertensive activity in rat after 4 hr postdose; assay type: functional; summary of the method: as §1
Rattus norvegicus [4] = organism: Rattus norvegicus; test: Diuretic activity in rats at time intervals of 0-24 hours; assay type: functional, Urine
Summary of the method: (§2)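 Male Sabra rats (170-200 g), starved 18 h, given 50 mg/kg by stomach tube in saline (25 mL/kg load), eight per compound, saline and furosemide controls run alongside. Held two per metabolic cage at 22 °C without food or water. Urine volume measured at 5 and 24 h collections.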

Rattus norvegicus [5] = organism: Rattus norvegicus; test: Diuretic activity in rats at time intervals of 0-5 hours; assay type: functional, Urine; summary of the method: as §2
Rattus norvegicus [6] = organism: Rattus norvegicus; test: Diuretic activity in rats at time intervals of 5-24 hours; assay type: functional, Urine; summary of the method: as §2
Rattus norvegicus [7] = test: Blood pressure was measured in spontaneously hypertensive rat after po administration at 24 hr; assay type: functional
Summary of the method: (§3)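 Male-unspecified SHR (250-350 g; baseline BP at least 170 mmHg by indirect tail-cuff plethysmography), nonanesthetized, five per group. Single oral dose of 75 mg/kg. Indirect BP and heart rate recorded before dosing and 4, 8 and 24 h after. Group means reported, BP ± SEM.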

Rattus norvegicus [8] = test: Blood pressure was measured in spontaneously hypertensive rat after po administration at 4 hr; assay type: functional; summary of the method: as §3
Rattus norvegicus [9] = test: Blood pressure was measured in spontaneously hypertensive rat after po administration at 8 hr; assay type: functional; summary of the method: as §3
Rattus norvegicus [10] = test: The heart rate was measured in spontaneous hypertensive rat after po administration at 4 hr; assay type: functional; summary of the method: as §3
Rattus norvegicus [11] = test: The heart rate was measured in spontaneously hypertensive rat after po administration at 24 hr; assay type: functional; summary of the method: as §3
Rattus norvegicus [12] = test: The heart rate was measured in spontaneously hypertensive rat after po administration at 8 hr; assay type: functional; summary of the method: as §3
Rattus norvegicus [13] = organism: Rattus norvegicus; test: Saluretic activity in rats after 5-24 hours, as sodium ion concentration in urine; assay type: functional
Summary of the method: (§4)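 Male Sabra rats (170-200 g), fasted 18 h, dosed orally 50 mg/kg in saline at 25 mL/kg, eight per compound, two per metabolic cage, no food or water. Urine collected 5 and 24 h after dosing and centrifuged. Chloride titrated with Hg(NO3)2/diphenylcarbazone after HNO3 acidification; Na+ and K+ by atomic absorption.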

Rattus norvegicus [14] = organism: Rattus norvegicus; test: Saluretic activity in rats after 0-24 hours, as chloride ion concentration in urine; assay type: functional; summary of the method: as §4
Rattus norvegicus [15] = organism: Rattus norvegicus; test: Saluretic activity in rats after 0-24 hours, as potassium ion concentration in urine; assay type: functional; summary of the method: as §4
Rattus norvegicus [16] = organism: Rattus norvegicus; test: Saluretic activity in rats after 0-24 hours, as sodium ion concentration in urine; assay type: functional; summary of the method: as §4
Rattus norvegicus [17] = organism: Rattus norvegicus; test: Saluretic activity in rats after 0-5 hours, as chloride ion concentration in urine; assay type: functional; summary of the method: as §4
Rattus norvegicus [18] = organism: Rattus norvegicus; test: Saluretic activity in rats after 0-5 hours, as sodium ion concentration in urine; assay type: functional; summary of the method: as §4
Rattus norvegicus [19] = organism: Rattus norvegicus; test: Saluretic activity in rats after 5-24 hours, as chloride ion concentration in urine; assay type: functional; summary of the method: as §4
Rattus norvegicus [20] = organism: Rattus norvegicus; test: Saluretic activity in rats after 5-24 hours, as potassium ion concentration in urine; assay type: functional; summary of the method: as §4
Rattus norvegicus [21] = organism: Rattus norvegicus; test: Saluretic activity in rats after 0-5 hours, as potassium ion concentration in urine; assay type: functional; summary of the method: as §4
Rattus norvegicus [22] = organism: Rattus norvegicus; test: Saluretic activity in rats after 0-24 hours, as ratio of Na+/K+ ion concentration in urine; assay type: functional; summary of the method: as §4
Rattus norvegicus [23] = organism: Rattus norvegicus; test: Saluretic activity in rats after 0-5 hours, as ratio of Na+/K+ ion concentration in urine; assay type: functional; summary of the method: as §4
Rattus norvegicus [24] = organism: Rattus norvegicus; test: Saluretic activity in rats after 5-24 hours, as ratio of Na+/K+ ion concentration in urine; assay type: functional; summary of the method: as §4

NS(=O)(=O)c1cc2c(=O)n(Cc3ccccc3)ncc2cc1Cl
Decrease in blood pressure (Rattus norvegicus [1]): 23 mmHg | Decrease in blood pressure (Rattus norvegicus [2]): 47 mmHg | Decrease in blood pressure (Rattus norvegicus [3]): 36 mmHg | Diuretic activity (Rattus norvegicus [4]): 10.8 mL | Diuretic activity (Rattus norvegicus [5]): 5.9 mL | Diuretic activity (Rattus norvegicus [6]): 4.9 mL | BP (Rattus norvegicus [7]): 170.2 mmHg | Delta blood pressure (Rattus norvegicus [7]): 14.6 mmHg | BP (Rattus norvegicus [8]): 163.2 mmHg | Delta blood pressure (Rattus norvegicus [8]): 23.4 mmHg | BP (Rattus norvegicus [9]): 149 mmHg | Delta blood pressure (Rattus norvegicus [9]): 40.2 mmHg | Heart rate (Rattus norvegicus [10]): 399.6 beats min-1 | Heart rate (Rattus norvegicus [11]): 402 beats min-1 | Heart rate (Rattus norvegicus [12]): 411.6 beats min-1 | Saluretic activity (Rattus norvegicus [13]): 5.92 m equiv kg-1 | Saluretic activity (Rattus norvegicus [14]): 13.69 m equiv kg-1 | Saluretic activity (Rattus norvegicus [15]): 5.3 m equiv kg-1 | Saluretic activity (Rattus norvegicus [16]): 12.32 m equiv kg-1 | Saluretic activity (Rattus norvegicus [17]): 7.97 m equiv kg-1 | Saluretic activity (Rattus norvegicus [18]): 6.4 m equiv kg-1 | Saluretic activity (Rattus norvegicus [19]): 5.72 m equiv kg-1 | Saluretic activity (Rattus norvegicus [20]): 3.36 m equiv kg-1 | Saluretic activity (Rattus norvegicus [21]): 1.94 m equiv kg-1 | Ratio (Rattus norvegicus [22]): 2.32 | Ratio (Rattus norvegicus [23]): 3.29 | Ratio (Rattus norvegicus [24]): 1.78

NS(=O)(=O)c1cc2c(cc1Cl)CNN(Cc1ccco1)C2=O
Decrease in blood pressure (Rattus norvegicus [1]): 25.3 mmHg | Decrease in blood pressure (Rattus norvegicus [2]): 23 mmHg | Decrease in blood pressure (Rattus norvegicus [3]): 31.3 mmHg | Diuretic activity (Rattus norvegicus [4]): 10.5 mL | Diuretic activity (Rattus norvegicus [5]): 6.7 mL | Diuretic activity (Rattus norvegicus [6]): 3.8 mL | Saluretic activity (Rattus norvegicus [13]): 3.09 m equiv kg-1 | Saluretic activity (Rattus norvegicus [14]): 11.43 m equiv kg-1 | Saluretic activity (Rattus norvegicus [15]): 5.75 m equiv kg-1 | Saluretic activity (Rattus norvegicus [16]): 9.83 m equiv kg-1 | Saluretic activity (Rattus norvegicus [17]): 8.45 m equiv kg-1 | Saluretic activity (Rattus norvegicus [18]): 6.74 m equiv kg-1 | Saluretic activity (Rattus norvegicus [19]): 2.98 m equiv kg-1 | Saluretic activity (Rattus norvegicus [20]): 3.37 m equiv kg-1 | Saluretic activity (Rattus norvegicus [21]): 2.38 m equiv kg-1 | Ratio (Rattus norvegicus [22]): 1.71 | Ratio (Rattus norvegicus [23]): 2.83 | Ratio (Rattus norvegicus [24]): 0.92

NS(=O)(=O)c1cc2c(cc1Cl)C(=O)NNC2
Decrease in blood pressure (Rattus norvegicus [1]): 34.7 mmHg | Decrease in blood pressure (Rattus norvegicus [2]): 47.7 mmHg | Decrease in blood pressure (Rattus norvegicus [3]): 51 mmHg | Diuretic activity (Rattus norvegicus [4]): 6.6 mL | Diuretic activity (Rattus norvegicus [5]): 2.9 mL | Diuretic activity (Rattus norvegicus [6]): 3.7 mL | Saluretic activity (Rattus norvegicus [13]): 5.84 m equiv kg-1 | Saluretic activity (Rattus norvegicus [14]): 9.77 m equiv kg-1 | Saluretic activity (Rattus norvegicus [15]): 5.52 m equiv kg-1 | Saluretic activity (Rattus norvegicus [16]): 9.07 m equiv kg-1 | Saluretic activity (Rattus norvegicus [17]): 3.49 m equiv kg-1 | Saluretic activity (Rattus norvegicus [18]): 3.23 m equiv kg-1 | Saluretic activity (Rattus norvegicus [19]): 6.28 m equiv kg-1 | Saluretic activity (Rattus norvegicus [20]): 3.94 m equiv kg-1 | Saluretic activity (Rattus norvegicus [21]): 1.58 m equiv kg-1 | Ratio (Rattus norvegicus [22]): 1.64 | Ratio (Rattus norvegicus [23]): 2.04 | Ratio (Rattus norvegicus [24]): 1.48

NS(=O)(=O)c1cc2cnn(Cc3ccccc3)c(=O)c2cc1Cl
Decrease in blood pressure (Rattus norvegicus [1]): 35.3 mmHg | Decrease in blood pressure (Rattus norvegicus [2]): 4.7 mmHg | Decrease in blood pressure (Rattus norvegicus [3]): 54.3 mmHg | Diuretic activity (Rattus norvegicus [4]): 6.2 mL | Diuretic activity (Rattus norvegicus [5]): 2.6 mL | Diuretic activity (Rattus norvegicus [6]): 3.6 mL | Saluretic activity (Rattus norvegicus [13]): 6.29 m equiv kg-1 | Saluretic activity (Rattus norvegicus [14]): 8.9 m equiv kg-1 | Saluretic activity (Rattus norvegicus [15]): 5.74 m equiv kg-1 | Saluretic activity (Rattus norvegicus [16]): 8.79 m equiv kg-1 | Saluretic activity (Rattus norvegicus [17]): 2.9 m equiv kg-1 | Saluretic activity (Rattus norvegicus [18]): 2.5 m equiv kg-1 | Saluretic activity (Rattus norvegicus [19]): 6 m equiv kg-1 | Saluretic activity (Rattus norvegicus [20]): 3.9 m equiv kg-1 | Saluretic activity (Rattus norvegicus [21]): 1.84 m equiv kg-1 | Ratio (Rattus norvegicus [22]): 1.53 | Ratio (Rattus norvegicus [23]): 1.36 | Ratio (Rattus norvegicus [24]): 1.62

NS(=O)(=O)c1cc(C(=O)O)c(NCc2ccco2)cc1Cl [FUROSEMIDE]
Decrease in blood pressure (Rattus norvegicus [1]): 35.8 mmHg | Decrease in blood pressure (Rattus norvegicus [2]): 5.3 mmHg | Decrease in blood pressure (Rattus norvegicus [3]): 59.2 mmHg | Diuretic activity (Rattus norvegicus [4]): 22 mL | Diuretic activity (Rattus norvegicus [5]): 19.2 mL | Diuretic activity (Rattus norvegicus [6]): 3 mL | Saluretic activity (Rattus norvegicus [13]): 3.02 m equiv kg-1 | Saluretic activity (Rattus norvegicus [14]): 17.85 m equiv kg-1 | Saluretic activity (Rattus norvegicus [15]): 8.78 m equiv kg-1 | Saluretic activity (Rattus norvegicus [16]): 16.22 m equiv kg-1 | Saluretic activity (Rattus norvegicus [17]): 16.2 m equiv kg-1 | Saluretic activity (Rattus norvegicus [18]): 13.2 m equiv kg-1 | Saluretic activity (Rattus norvegicus [19]): 1.65 m equiv kg-1 | Saluretic activity (Rattus norvegicus [20]): 4.42 m equiv kg-1 | Saluretic activity (Rattus norvegicus [21]): 4.36 m equiv kg-1 | Ratio (Rattus norvegicus [22]): 1.85 | Ratio (Rattus norvegicus [23]): 3.03 | Ratio (Rattus norvegicus [24]): 0.68
